For data set [1], the target named is T1, Aurora kinase A (Homo sapiens, UniProt O14965).
T1 sequence (O14965 whole entry): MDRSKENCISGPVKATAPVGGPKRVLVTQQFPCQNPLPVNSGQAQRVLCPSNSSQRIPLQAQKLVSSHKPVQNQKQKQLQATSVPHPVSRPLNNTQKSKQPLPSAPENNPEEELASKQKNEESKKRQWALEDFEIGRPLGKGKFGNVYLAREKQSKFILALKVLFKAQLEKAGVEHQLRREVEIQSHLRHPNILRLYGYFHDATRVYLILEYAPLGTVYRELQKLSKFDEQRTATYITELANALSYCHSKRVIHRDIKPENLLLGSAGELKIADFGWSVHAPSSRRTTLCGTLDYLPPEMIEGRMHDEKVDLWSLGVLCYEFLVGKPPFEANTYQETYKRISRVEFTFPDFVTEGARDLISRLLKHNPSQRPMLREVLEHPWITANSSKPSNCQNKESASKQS
Briefly: Inhibition of autophosphorylation of N-terminal Myc tagged aurora-A at T288 (unknown origin) after 2 hrs. The gist of the method:
(§1)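 Cells transfected with Myc-tagged Aurora-A (wild type or T217E, L215R, R220K mutants) and treated with inhibitor concentrations for 2 h. Lysed in LDS buffer; SDS-type PAGE and western blot. Blots probed for P-T288 (Aurora-A autophosphorylation) and phospho-histone H3 S10 (Aurora-B substrate). Blots quantified; IC50 derived; ratio taken as H3 IC50 over T288 IC50.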

The next data set is filed under the species Homo sapiens. Briefly: Selectivity ratio of IC50 for aurora-B (unknown origin)-mediated histone H3 phosphorylation at S10 to IC50 for autophosphorylation of N-terminal Myc tagged aurora-A at T288 (unknown origin). The gist of the method:
as §1

Data set [2] concerns the target T1, Aurora kinase A. Kind of data set: Inhibition of N-terminal HIS-tagged aurora-A (unknown origin) using 5FAM-LRRASLG-CONH2 as substrate after 60 mins. The method, boiled down:
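Aurora-A (5 nM N-terminal His-tagged) incubated with 1.5 μM 5FAM-LRRASLG-CONH2 peptide and 20 μM ATP in 50 mM Tris pH 7.4, 200 mM NaCl, 5 mM MgCl2, 2 mM DTT, 0.1% Tween 20. Runs 60 min at room temperature; EDTA stop. Microfluidic separation of product from substrate. Duplicate 8-point curves, 0.25 pM–200 μM final, 1–2% DMSO. IC50 from four-parameter logistic fit.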

Data set [3] concerns the target T2, Aurora kinase B (Homo sapiens, UniProt Q96GD4). Briefly: Inhibition of N-terminal Myc tagged aurora-B (unknown origin)-mediated histone H3 phosphorylation at S10 after 2 hrs. The method, boiled down:
as §1

For data set [4], the target named is T2, Aurora kinase B. Briefly: Inhibition of full-length aurora-B (unknown origin) using 5FAMLRRASLG-CONH2 as substrate after 60 mins. The method, boiled down:
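Full-length Aurora-B/INCENP complex (1 nM) incubated with 1.5 μM 5FAM-LRRASLG-CONH2 peptide and 15 μM ATP in Tris pH 7.4 buffer with NaCl, MgCl2, DTT, Tween 20. Runs 60 min at room temperature, then EDTA stop. Microfluidic mobility-shift readout of percent conversion. Duplicate 8-point curves, 0.25 pM–200 μM final. IC50 by four-parameter logistic fit.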

Data set [5] has as its target T1, Aurora kinase A. Kind of data set: Inhibition of autophosphorylation of N-terminal Myc tagged aurora-A at T288 in human HeLa cells after 2 hrs. In kind it is cell-based. The method, boiled down: as §1
Data set [6] addresses T2, Aurora kinase B. Kind of data set: Inhibition of N-terminal Myc tagged aurora-B-mediated histone H3 phosphorylation at S10 in human HeLa cells after 2 hrs. In kind it is cell-based. The method, boiled down:
as §1

In the next data set the test system is HeLa. Briefly: Selectivity ratio of IC50 for aurora-B-mediated histone H3 phosphorylation at S10 in human HeLa cells to IC50 for autophosphorylation of N-terminal Myc tagged aurora-A at T288 in human HeLa cells. In kind it is cell-based. The method, boiled down:
as §1

The target in data set [7] is T1, Aurora kinase A. Kind of data set: Inhibition of autophosphorylation of N-terminal Myc tagged wild type aurora-A at T288 in human HCT116 cells after 2 hrs. In kind it is cell-based, HCT-116. The gist of the method: (§2)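 Cells transfected with N-terminal Myc-tagged Aurora-A (wild type or T217E, L215R or R220K mutant, made by Quikchange mutagenesis), then exposed to a range of inhibitor concentrations for 2 h. Lysed in LDS sample buffer, sonicated, boiled, run on LDS-PAGE and blotted to nitrocellulose. Probed with anti-P-T288 (Aurora-A autophosphorylation) and anti-P-histone H3 S10 (Aurora-B substrate) antibodies. Blots quantified and IC50 fitted.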

Data set [8] can be described thus: Metabolic stability in human liver microsomes at 10 uM after 30 mins. In kind it is ADME. The note with it: read-out: Stability. The gist of the method: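 Mixed-gender pooled human liver microsomes (1 mg/mL) incubated with compound at 10 μM plus NADPH 1 mM, UDPGA 2.5 mM and MgCl2 3 mM in 10 mM PBS at 37 °C, for 0 and 30 min. Cofactor-free controls included. Percent remaining measured by LC/MS.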

Data set [9] concerns the target Aurora kinase A (Homo sapiens, UniProt O14965, R220K). Kind of data set: Inhibition of autophosphorylation of aurora-A R220K mutant at T288 in human HCT116 cells after 2 hrs. The format is cell-based, HCT-116. The method, boiled down:
as §2

Data set [10] addresses Aurora kinase A (Homo sapiens, UniProt O14965, L215R). Briefly: Inhibition of autophosphorylation of aurora-A L215R mutant at T288 in human HCT116 cells after 2 hrs. In kind it is cell-based, HCT-116. The gist of the method: as §2
Data set [11] addresses Aurora kinase A (Homo sapiens, UniProt O14965, T217E). Kind of data set: Inhibition of autophosphorylation of aurora-A T217E mutant at T288 in human HCT116 cells after 2 hrs. The format is cell-based, HCT-116. The gist of the method: as §2
Data set [12] can be described thus: Metabolic stability in CD1 mouse liver microsomes at 10 uM after 30 mins. The format is ADME, Microsome. The note with it: read-out: Stability. The method, boiled down:
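Compound at 10 μM incubated with male CD1 mouse liver microsomes (1 mg/mL protein) plus NADPH 1 mM, UDPGA 2.5 mM and MgCl2 3 mM in 10 mM PBS at 37 °C, for 0 and 30 min. Controls omit cofactors. Percent remaining measured by LC/MS.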

The next data set deals with Mus musculus. Kind of data set: Oral bioavailability in Balb/C mouse at 5 mg/kg. The format is ADME, organism-based. The note with it: in vivo. The gist of the method:
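Female Balb/C mice given 5 mg/kg po or iv in 10% DMSO/5% Tween 20 in saline. Terminal cardiac-puncture plasma taken at 5, 15, 30 min and 1, 2, 4, 6, 24 h. Methanol precipitation with olomoucine internal standard. Analysis by LC/MS (ESI+ MRM).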

Data set [13] has as its target T2, Aurora kinase B. The note with it: HCT-116, 25 to 50 uM.
The target of data set [14] is T3, Aurora kinase A (Homo sapiens) (UniProt O14965).
T3 sequence (whole entry): T1 sequence (O14965 whole entry)
Particulars: HCT-116, 1.5 uM.

Data set [15] deals with Vascular endothelial growth factor receptor 1 (Homo sapiens) (UniProt P17948). Briefly: Inhibition of VEGFR1 (unknown origin) at 1 uM. The gist of the method:
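110-kinase panel profiling, compounds tested at 1 μM, read as percent inhibition.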

Data set [16] deals with T2, Aurora kinase B. Briefly: Inhibition of N-terminal Myc tagged aurora-B-mediated histone H3 phosphorylation at S10 in human HCT116 cells after 2 hrs. The format is cell-based, HCT-116. The gist of the method: as §2
Data set [17] has as its target T1, Aurora kinase A. Briefly: Inhibition of autophosphorylation of N-terminal Myc tagged aurora-A at T288 in human HCT116 cells after 2 hrs. In kind it is cell-based, HCT-116. The method, boiled down:
as §1

SMILES strings stand for the structures. Activity calls are given as the source filed them. No cut-off for these calls is given here.

T2 sequence (Q96GD4 whole entry): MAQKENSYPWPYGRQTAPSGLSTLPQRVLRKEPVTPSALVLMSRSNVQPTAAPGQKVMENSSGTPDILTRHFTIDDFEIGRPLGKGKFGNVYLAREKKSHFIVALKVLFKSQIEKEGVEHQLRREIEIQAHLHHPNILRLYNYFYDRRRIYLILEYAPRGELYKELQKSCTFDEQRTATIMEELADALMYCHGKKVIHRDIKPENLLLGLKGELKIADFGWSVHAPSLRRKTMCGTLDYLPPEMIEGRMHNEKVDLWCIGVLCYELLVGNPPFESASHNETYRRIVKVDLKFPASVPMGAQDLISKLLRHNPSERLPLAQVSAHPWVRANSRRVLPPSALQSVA
Chain of Aurora kinase A (Homo sapiens, UniProt O14965, L215R) (O14965 whole entry I57V/L215R): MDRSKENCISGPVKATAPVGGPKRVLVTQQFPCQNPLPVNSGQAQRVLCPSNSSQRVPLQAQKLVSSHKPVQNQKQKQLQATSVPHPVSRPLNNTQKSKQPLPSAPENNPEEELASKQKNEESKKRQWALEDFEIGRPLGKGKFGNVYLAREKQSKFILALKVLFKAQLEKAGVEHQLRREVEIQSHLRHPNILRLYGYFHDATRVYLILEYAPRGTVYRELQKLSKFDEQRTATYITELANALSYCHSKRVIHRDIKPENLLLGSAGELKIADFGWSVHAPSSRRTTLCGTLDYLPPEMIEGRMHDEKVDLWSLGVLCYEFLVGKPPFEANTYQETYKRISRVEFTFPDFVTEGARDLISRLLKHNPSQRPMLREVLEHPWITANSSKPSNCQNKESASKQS
Chain of Aurora kinase A (Homo sapiens, UniProt O14965, R220K) (O14965 whole entry I57V/R220K): as the sequence (O14965 whole entry I57V/L215R) above, with R215L, R220K counted along it
Chain of Vascular endothelial growth factor receptor 1 (Homo sapiens) (P17948 whole entry): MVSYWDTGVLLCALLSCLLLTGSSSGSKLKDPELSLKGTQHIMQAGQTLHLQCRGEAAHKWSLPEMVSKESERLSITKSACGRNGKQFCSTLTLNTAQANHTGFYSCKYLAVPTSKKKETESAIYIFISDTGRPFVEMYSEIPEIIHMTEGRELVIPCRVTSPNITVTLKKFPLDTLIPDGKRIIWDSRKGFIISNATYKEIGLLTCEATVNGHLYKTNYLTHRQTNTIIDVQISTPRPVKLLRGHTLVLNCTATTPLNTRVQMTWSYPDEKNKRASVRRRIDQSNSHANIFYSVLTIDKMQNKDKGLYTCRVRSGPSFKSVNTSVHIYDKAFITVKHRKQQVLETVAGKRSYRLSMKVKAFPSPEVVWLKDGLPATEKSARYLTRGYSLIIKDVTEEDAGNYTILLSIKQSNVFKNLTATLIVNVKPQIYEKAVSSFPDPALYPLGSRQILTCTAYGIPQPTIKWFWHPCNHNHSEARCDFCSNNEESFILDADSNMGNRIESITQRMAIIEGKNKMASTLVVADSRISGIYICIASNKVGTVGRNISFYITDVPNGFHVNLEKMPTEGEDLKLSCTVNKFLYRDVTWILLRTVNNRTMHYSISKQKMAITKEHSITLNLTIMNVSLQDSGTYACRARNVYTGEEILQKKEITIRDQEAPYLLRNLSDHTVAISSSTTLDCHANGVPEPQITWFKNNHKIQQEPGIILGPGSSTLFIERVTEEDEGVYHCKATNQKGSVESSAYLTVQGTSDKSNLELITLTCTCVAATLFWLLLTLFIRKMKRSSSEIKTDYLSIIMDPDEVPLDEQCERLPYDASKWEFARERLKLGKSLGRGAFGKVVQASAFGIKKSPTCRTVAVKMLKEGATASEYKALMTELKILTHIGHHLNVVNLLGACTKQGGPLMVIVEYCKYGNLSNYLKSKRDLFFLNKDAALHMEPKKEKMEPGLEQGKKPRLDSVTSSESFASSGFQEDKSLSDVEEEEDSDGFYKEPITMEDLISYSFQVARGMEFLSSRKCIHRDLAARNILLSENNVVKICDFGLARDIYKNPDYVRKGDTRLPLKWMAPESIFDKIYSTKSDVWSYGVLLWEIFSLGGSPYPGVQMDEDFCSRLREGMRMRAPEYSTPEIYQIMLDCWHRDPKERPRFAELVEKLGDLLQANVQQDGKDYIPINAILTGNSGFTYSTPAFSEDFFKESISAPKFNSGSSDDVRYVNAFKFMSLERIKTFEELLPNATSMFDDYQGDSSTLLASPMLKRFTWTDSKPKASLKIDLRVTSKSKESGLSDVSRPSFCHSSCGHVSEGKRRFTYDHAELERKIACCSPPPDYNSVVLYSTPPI
Chain of Aurora kinase A (Homo sapiens, UniProt O14965, T217E) (O14965 whole entry I57V/T217E): as the sequence (O14965 whole entry I57V/L215R) above, with R215L, T217E counted along it

On to `Cc1nn(C)cc1-c1nc2c(Nc3ccc(C(=O)Nc4ccccc4)cc3)c(Cl)cnc2[nH]1`, for which the IC50 was 320 nM against Aurora kinase A [1], 75 nM against Aurora kinase A [2], 18600 nM at Aurora kinase B [3] and 4120 nM against Aurora kinase B [4]. Moreover, the Ratio IC50 in the data set filed under Homo sapiens was found to be 58.
For the compound `COc1ccc(-c2[nH]c3ncc(Cl)cc3c2-c2cccc(CNS(C)(=O)=O)c2)cc1`, the IC50 at Aurora kinase A [2] was determined as 1940 nM; on Aurora kinase B [4], 7100 nM.
On to `Cc1nn(C)cc1-c1nc2ncc(Cl)c(Oc3ccc(C(=O)Nc4ccncc4)cc3)c2[nH]1`, for which the IC50 against Aurora kinase A [5] turned out to be 580 nM; against Aurora kinase A [2], 190 nM; against Aurora kinase B [4], 3450 nM; on Aurora kinase B [6], 19700 nM.
With `Cc1nn(C)cc1-c1nc2ncc(Cl)c(Oc3ccc(C(=O)N4CCCC4)cc3)c2[nH]1`, the IC50 against Aurora kinase A [2] came to 45 nM; at Aurora kinase B [4] it was 1820 nM.
Taken in the same sequence, the figures for `Cc1nn(C)cc1-c1nc2c(Oc3ccc(C(=O)NCc4ccccc4)cc3)c(Cl)cnc2[nH]1` were 204 nM and 3910 nM.
For the compound `Cc1nn(C)cc1-c1nc2c(Oc3ccc(C(=O)Nc4ccncc4)cc3)c(Cl)cnc2[nH]1`, the Ratio IC50 with HeLa is 34.
Take `Cc1nn(C)cc1-c1nc2ncc(Cl)c(Oc3ccc(C(=O)NC4CCC4)cc3)c2[nH]1`: the IC50 is 36 nM against Aurora kinase A [7]; 42 nM against Aurora kinase A [9]; 70 nM on Aurora kinase A [5]; 43 nM against Aurora kinase A [10]; 2290 nM against Aurora kinase A [11]; 15 nM against Aurora kinase A [2]. Moreover, the IC50 against Aurora kinase B [4] came to 3050 nM; at Aurora kinase B [6] it was 24200 nM. Besides, the remaining at 0.5 h, 10 µM was 22% in data set [8] and 28% in [12]. For the same compound, the F with Mus musculus is 14%.
The compound `Cc1nn(C)cc1-c1nc2c(Oc3ccc(C(=O)Nc4ccccc4)cc3)ccnc2[nH]1` gave an IC50 at Aurora kinase A [2] of 618 nM.
The same measure, in the same setting: the result for `O=C(Nc1ccccc1)c1ccc(Oc2c(Cl)cnc3nc[nH]c23)cc1` reads 25800 nM.
`COc1ccc(-c2[nH]c3ncc(Cl)cc3c2-c2cccc(CNC(C)=O)c2)cc1`: the IC50 against Aurora kinase A [2] turned out to be 743 nM; against Aurora kinase B [4], 1090 nM.
Turning to `Cc1nn(C)cc1-c1nc2c(Oc3ccc(C(=O)NC4CCC4)cc3)c(Cl)cnc2[nH]1`, the Ratio IC50 in the data set with HeLa was 346. Also, the inhibition result (on Aurora kinase B [13]; in [14]) was “Active” each time. The inhibition in [15] was > 80%.
With `CC(=O)N[C@@H]1CCN(c2c(Cl)cnc3[nH]c(-c4cn(C)nc4C)nc23)C1`, the IC50 amounted to 4 nM against Aurora kinase A [2] and 2 nM on Aurora kinase B [4].
Taken in the same sequence, the figures for `Cc1nn(C)cc1-c1nc2c(N3CCC[C@H](CNS(C)(=O)=O)C3)c(Cl)cnc2[nH]1` were 5 nM and 8 nM.
Regarding `Cc1cc(NC(=O)c2ccc(Oc3c(Cl)cnc4nc(-c5cn(C)nc5C)[nH]c34)cc2)on1`, the IC50 against Aurora kinase B [16] is 4930 nM; at Aurora kinase A [17], 95 nM; against Aurora kinase A [2] it was 71 nM; on Aurora kinase B [4], 693 nM.
With `Cc1nn(C)cc1-c1nc2c(Oc3ccc(C(=O)Nc4cccnc4)cc3)c(Cl)cnc2[nH]1`, the Ratio IC50 in the data set with HeLa amounted to 70. Further, the IC50 came out at 280 nM on Aurora kinase A [5], 58 nM on Aurora kinase A [2], 1680 nM on Aurora kinase B [4] and 19700 nM on Aurora kinase B [6].
As for `Cn1cc(-c2[nH]c3ncc(Cl)cc3c2-c2cccc(CNS(C)(=O)=O)c2)cn1`, the IC50 on Aurora kinase A [2] is 211 nM; on Aurora kinase B [4], 441 nM.
Turning to `CC(=O)N[C@H]1CCN(c2c(Cl)cnc3[nH]c(-c4cn(C)nc4C)nc23)C1`, the IC50 on Aurora kinase A [2] stood at 270 nM; against Aurora kinase B [4], 80 nM.
Taken in the same sequence, the figures for `Cc1nn(C)cc1-c1nc2c(N3CCC[C@H](CN(C)S(C)(=O)=O)C3)c(Cl)cnc2[nH]1` were 5 nM and 9 nM.
In the same order, the values of `CC(=O)NCc1cccc(-c2c(-c3cnn(C)c3)[nH]c3ncc(Cl)cc23)c1` are 118 nM and 97 nM.
In the same order, the values of `Cc1nn(C)cc1-c1nc2ncc(Cl)c(N3CCC[C@@H](CNS(C)(=O)=O)C3)c2[nH]1` are 7 nM and 17 nM.
`CC(=O)NC[C@@H]1CCN(c2c(Cl)cnc3nc(-c4cn(C)nc4C)[nH]c23)C1`: the IC50 against Aurora kinase A [2] was determined as 9 nM; against Aurora kinase B [4], 7 nM.
On to `Cc1nn(C)cc1-c1nc2c(N(C)Cc3ccccc3)c(Cl)cnc2[nH]1`, for which the IC50 turned out to be 255 nM against Aurora kinase A [2] and 169 nM against Aurora kinase B [4].

The values are drawn from ChEMBL document CHEMBL3085696, “Aurora isoform selectivity: design and synthesis of imidazo[4,5-b]pyridine derivatives as highly selective inhibitors of Aurora-A kinase in cells” (J Med Chem, 2013).
